SENP8 block-1: SENP8 protease inhibitors, primary screen, biochemical, luminescence; Sentrin-specific protease 8 (Homo sapiens), Q96LD8; purified SENP8, Z-RLRGG-aminoluciferin cleavage; inhibition, % at 10 µM; hit rate 1.2% among 330,000; AID 2540, 2010; in the data active = inhibition above about 50%
SENP1 FRET inh: human SENP1 catalytic domain inhibitors, primary screen, biochemical, FRET, uHTS; Sentrin-specific protease 1 (Homo sapiens), Q9P0U3; recombinant SENP1 catalytic domain, CyPet-SUMO1-YPet FRET cleavage; inhibition, % at 10 µM; hit rate 0.21% among 360,000; AID 624204, 2012;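 active = inhibition at least 30% at 10 µM, raw YFP signal under a set limit, fluorescence ratio 0.5 to 1.5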;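 note: 0% = enzyme with DMSO and 100% = no enzyme wells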
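Material: hSENP1 catalytic domain, recombinant; medium: Tris pH 8 with BME, BSA, NP40 and catalase; compound: single concentration of 10 µM compound, 0.5% DMSO final; technique: FRET read of cyan and yellow fluorescence; timing: 50 min enzyme reaction, room temperature, light-protected; reagent: SFCypet-SUMO1-SFYpet substrate at 25 nM; control set: no-enzyme low, enzyme-DMSO high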
SENP8 block-2: human SENP8 protease inhibitors, primary screen, biochemical, fluorescence, Nedd8 protein substrate, uHTS; Sentrin-specific protease 8 (Homo sapiens), Q96LD8; recombinant SENP8; inhibition, % at 20 µM; hit rate 0.64% among 360,000; AID 602440, 2012; in the data active = inhibition mostly above about 40%, no sharp cut-off; inactive = mostly below about 27%
SENP7 block: SENP7 protease inhibitors, primary screen, biochemical, luminescence, uHTS; hit rate 1.5% among 330,000; inhibition, % at 5 µM; AID 434973, 2010; recombinant SENP7, Z-RLRGG-aminoluciferin luminescence, 40 min;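 active = inhibition above about 50% at the single test dose, limit read from the data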;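 note: plate controls were DMSO with enzyme for no effect and no enzyme buffer wells for full effect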
SENP6 inh: SENP6 protease inhibitors, primary screen, biochemical, luminescence, uHTS. Sentrin-specific protease 6 (Homo sapiens), Q9GZR1. Recombinant SENP6 catalytic domain, aminoluciferin luminescence. inhibition, % at 10 µM. hit rate 1.8% among 330,000. AID 2599, 2010;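 active = inhibition above about 50% at the single tested dose, limit read from the data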;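 note: plate controls were DMSO wells with enzyme for no effect and DMSO wells lacking enzyme for full effect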
Target sequence (Q9GZR1 628-1112 limits assumed): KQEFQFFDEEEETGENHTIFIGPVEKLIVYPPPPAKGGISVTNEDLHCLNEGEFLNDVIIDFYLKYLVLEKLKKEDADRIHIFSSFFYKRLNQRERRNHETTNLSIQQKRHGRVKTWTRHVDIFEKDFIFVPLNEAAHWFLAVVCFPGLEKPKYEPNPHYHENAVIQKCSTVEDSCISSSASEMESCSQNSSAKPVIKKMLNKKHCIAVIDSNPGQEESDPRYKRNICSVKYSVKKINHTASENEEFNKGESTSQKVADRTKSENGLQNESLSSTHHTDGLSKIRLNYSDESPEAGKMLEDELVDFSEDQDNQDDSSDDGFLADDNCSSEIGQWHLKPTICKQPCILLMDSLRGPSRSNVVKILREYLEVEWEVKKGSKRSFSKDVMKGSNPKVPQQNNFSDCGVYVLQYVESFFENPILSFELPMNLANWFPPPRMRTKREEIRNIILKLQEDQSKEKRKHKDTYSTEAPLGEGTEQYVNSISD
Starred values were filed as active, the others as inactive; · = not tested or not shown. Sampled rows, rich in hits. Any-hit rate of the full collection: about 2.5%.

SMILES | SENP8 block-1 | SENP1 FRET inh | SENP8 block-2 | SENP7 block | SENP6 inh
Cn1ncnc2c(=O)n(C)c(=O)nc1-2 | 96* | 38* | 101* | 96* | 95*
COC(=O)C1=C(c2ccccc2)C[C@@H]2CC[C@H]1N2C(=O)N1CCC(C)CC1 | 0 | 2 | 12 | 2 | -2
O=c1[nH]c(=S)[nH]c(O)c1N=Nc1ccc(S(=O)(=O)N2CCOCC2)cc1 | -11 | -3 | 35 | 0 | -14
O=c1[nH]c(=S)[nH]c(O)c1N=Nc1ccc2c(c1)OCO2 | 82* | 19 | 28 | 85* | 89*
O=c1[nH]c(=S)n(-c2ccccc2F)c(O)c1C=Nc1ccc(N2CCOCC2)cc1 | 3 | 67* | 10 | 7 | 17
NS(=O)(=O)c1ccc(N2CCNCC2)cc1 | 4 | 0 | 6 | 3 | 3
CCCCCCC(C)(C)c1ccc([C@@H]2C[C@H](O)CC[C@H]2CCCO)c(O)c1 | 7 | 2 | 2 | 10 | 6
COc1ccc(C[C@@H]2c3cc(O)c(OC)cc3CCN2C)cc1O | -3 | 0 | 9 | -6 | -4
CN1CCN(c2cc(N3CCCCCC3)c(F)cc2[N+](=O)[O-])CC1 | -16 | 1 | 22 | -3 | -5
CC(=O)OC1CCC2(C)C(CC(=O)C3C2CCC2(C)C(OC(C)=O)CCC32)C1 (stereo unspecified) | · | 0 | 20 | · | ·
Cc1cccc(N2C(=O)/C(=C/c3ccc(N4CCN(C)CC4)o3)C(=O)NC2=S)c1C | 1 | 34* | 31 | 3 | -3
Cc1cc2c(C(C)C)c(O)c(O)c(C=O)c2c(O)c1-c1c(C)cc2c(C(C)C)c(O)c(O)c(C=O)c2c1O | · | 3 | 39* | · | ·
CCCCn1c(NC(=O)c2ccc(Br)o2)c(C(=O)OCC)c2nc3ccccc3nc21 | 62* | -28 | -372 | 14 | 75*
CC(C)c1onc(C(=O)N2CCC3(CC2)OCCO3)c1[N+](=O)[O-] | -6 | 2 | 15 | 6 | -6
O=C(O)c1ccc2c(c1)C1C(Cl)C(Sc3ccccc3[N+](=O)[O-])CC1C(c1cccc([N+](=O)[O-])c1)N2 (stereo unspecified) | · | 4 | 49* | · | ·
C[n+]1c(-c2ccccc2)c2cc(N)ccc2c2ccc(N)cc21 | 93* | 4 | 95* | 95* | 82*
CN1CCN(c2ccc(N)cc2)CC1 | 11 | 8 | 51* | -2 | 2
CCc1ccccc1N1C(=O)/C(=C/c2ccc(N3CCN(C)CC3)o2)C(=O)NC1=S | -6 | 43* | 6 | -2 | -14
COP(=S)(OC)SCn1nnc2ccccc2c1=O | · | 2 | 3 | · | ·
CC(C)(C)c1cc(C=C(C#N)C#N)cc(C(C)(C)C)c1O | 11 | -159 | 40* | 5 | 1
[Cl][Pt+2][Cl].[NH-]C1CCCCC1[NH-] (stereo unspecified) | 1 | 4 | 12 | 9 | -12
Cc1ccc(S(=O)(=O)Cc2ccc(C(=O)N3CCC4(CC3)OCCO4)o2)cc1 | -1 | -1 | 6 | -1 | -11
COc1ccc(OCC(=O)N2CCCC(N3CCN(c4ccccc4C)CC3)C2)cc1 (stereo unspecified) | -10 | 1 | 2 | 19 | -4
CN1C(=O)NC(=O)/C(=C/c2ccc([N+](=O)[O-])s2)C1=O | 33 | 5 | 58* | 6 | 50
CCc1nn2c(=O)c(F)c(N3CCNCC3)nc2s1 | · | 0 | 8 | · | ·
SMILES | SENP8 block-1 | SENP1 FRET inh | SENP8 block-2 | SENP7 block | SENP6 inh
O=C1C=C(N2CC2)c2ccccc2C1=O | · | 1 | 64* | · | ·
C[C@]12CCC3C(CC[C@H]4C[C@@H](O)CC[C@]34C)C1C[C@H](Br)[C@@H]2O (stereo partly specified) | -7 | 2 | 13 | 3 | -4
Cc1[nH]n(-c2ccccc2)c(=O)c1C(c1ccc([N+](=O)[O-])cc1)c1c(C)[nH]n(-c2ccccc2)c1=O | 3 | 3 | 90* | 20 | 12
O=c1[nH]c(=S)[nH]c(O)c1N=Nc1cccc(S(=O)(=O)N2CCOCC2)c1 | 1 | -2 | 32 | 0 | -7
CN1CCc2cc3c(c4c2C1Cc1ccccc1-4)OCO3 (stereo unspecified) | 64* | -27 | -293 | 50* | 70*
CC1=NN(c2ccccc2)C(=O)C1/C=C1\C(=O)NC(=O)N(c2cc(C)cc(C)c2)C1=O (stereo unspecified) | -1 | 0 | 40* | 4 | 10
